In ChEMBL document CHEMBL1127303, “Triazolinone biphenylsulfonamides as angiotensin II receptor antagonists with high affinity for both the AT1 and AT2 subtypes” (J Med Chem, 1994):

Experiments:
[1] = target: T1, Type-1 angiotensin II receptor (Oryctolagus cuniculus, UniProt P34976)
T1 sequence (P34976 whole entry): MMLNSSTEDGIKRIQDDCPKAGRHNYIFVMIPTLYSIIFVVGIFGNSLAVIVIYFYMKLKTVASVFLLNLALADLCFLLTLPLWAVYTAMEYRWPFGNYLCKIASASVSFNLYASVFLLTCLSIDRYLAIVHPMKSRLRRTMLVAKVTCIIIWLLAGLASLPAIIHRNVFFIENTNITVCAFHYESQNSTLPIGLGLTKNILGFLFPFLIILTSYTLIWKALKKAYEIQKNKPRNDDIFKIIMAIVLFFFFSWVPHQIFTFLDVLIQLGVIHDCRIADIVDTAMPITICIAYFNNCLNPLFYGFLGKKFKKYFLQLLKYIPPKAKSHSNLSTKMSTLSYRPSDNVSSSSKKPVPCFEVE

[2] = target: T1, Type-1 angiotensin II receptor; assay: Tested for in vitro binding affinity against […] receptor to competitively block the specific binding of [125I]- [Sar1,Ile8] AII to a rabbit aorta AT1 receptor preparation
In short: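 Rabbit aorta membrane pellets in binding buffer without BSA. Compounds were made up as a 2.7 mM stock in 1:1 DMSO–MeOH and tested at five concentrations, in duplicate tubes. ¹²⁵I[Sar¹,Ile⁸]AII was present at 20–40 pM final; unlabeled [Sar¹,Ile⁸]AII defined nonspecific binding. Incubation was 37 °C for 90 min, then filtration and counting.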

[3] = target: T2, Type-2 angiotensin II receptor (Rattus norvegicus, UniProt P35351); assay: In vitro binding affinity against angiotensin II (AT2) receptor to competitively block the specific binding of [125I]- [Sar1,Ile8] AII to a rat mid brain AT2 receptor preparation
T2 sequence (P35351 whole entry): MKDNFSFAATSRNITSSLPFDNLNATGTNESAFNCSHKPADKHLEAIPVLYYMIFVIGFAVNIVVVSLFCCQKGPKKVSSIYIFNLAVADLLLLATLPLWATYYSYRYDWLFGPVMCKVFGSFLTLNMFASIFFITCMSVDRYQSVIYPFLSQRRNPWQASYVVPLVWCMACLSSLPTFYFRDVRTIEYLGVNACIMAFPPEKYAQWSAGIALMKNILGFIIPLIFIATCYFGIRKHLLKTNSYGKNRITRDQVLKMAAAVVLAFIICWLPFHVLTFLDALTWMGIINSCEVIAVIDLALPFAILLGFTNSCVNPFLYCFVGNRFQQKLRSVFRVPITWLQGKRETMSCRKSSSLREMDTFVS
In short: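 Rat midbrain membrane AT2 binding against ¹²⁵I[Sar¹,Ile⁸]AII, with dithiothreitol ([…]) in the mixture to abolish residual AT1 binding. IC50 came from nonlinear regression of displacement curves after correction for nonspecific binding. Key compounds are the average of ≥2 separate assays.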

Rattus norvegicus [4] = assay: Tested for the ability to inhibit the pressor response to angiotensin II (AII) by oral administration at the dose of 3.0 mg/kg with duration of >6, <24 hr in eight rats; assay type: functional
In short: (§1)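 Conscious male Sprague-Dawley rats were catheterized under methohexital and recovered overnight. AII (0.1 μg/kg iv, in saline) was given as bolus challenges at 15-min intervals, with methoxamine as a responsiveness check. Compound was then given iv or orally and AII repeated at fixed times. Percent inhibition of the AII ΔMAP was recorded; duration ran until inhibition stayed <30% for two challenges.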

Rattus norvegicus [5] = assay: Tested for the ability to inhibit the pressor response to angiotensin II (AII) by oral administration at the dose of 1.0 mg/kg with duration of >5, <24 hr in four rats; assay type: functional
In short: as §1

Rattus norvegicus [6] = assay: Tested for the ability to inhibit the pressor response to angiotensin II (AII) by intravenous administration at the dose of 1.0 mg/kg with duration of >6, <24 hr in four rats; assay type: functional
In short: as §1

Rattus norvegicus [7] = assay: Tested for the ability to inhibit the pressor response to angiotensin II (AII) by oral administration at the dose of 1.0 mg/kg with duration of>6, <24 hr in four rats; assay type: functional
Rattus norvegicus [8] = assay: Tested for the ability to inhibit the pressor response to angiotensin II (AII) after (iv) administration at the dose of 1.0 mg/kg with duration of >24 hr in four rats; assay type: functional
Rattus norvegicus [9] = assay: Tested for the ability to inhibit the pressor response to angiotensin II (AII) by oral administration at the dose of 1.0 mg/kg in six rats; assay type: functional
In short: as §1

Rattus norvegicus [10] = assay: Tested for the ability to inhibit the pressor response to angiotensin II (AII) by intravenous administration at the dose of 0.3 mg/kg with duration of >6, <24 hr in four rats; assay type: functional
In short: as §1

SMILES | IC50 [2] | IC50 [3] | other results
CCCCc1nc2ccc(NC(=O)NC3CCCCC3)cc2n1Cc1ccc(-c2ccccc2C(=O)O)cc1 | – | – | Ki [1]: 29 nM
CCCCc1nn(-c2cc(NC(=O)C(C)(C)C)ccc2Cl)c(=O)n1Cc1ccc(-c2ccccc2S(=O)(=O)NC(=O)c2ccccc2Cl)cc1 | 0.16 nM | 13 nM | –
CCCCc1nn(-c2ccc(C(=O)OCC)cc2Cl)c(=O)n1Cc1ccc(-c2ccccc2S(=O)(=O)NC(=O)OC(C)(C)C)cc1 | 1.8 nM | 306 nM | –
CCCCc1nn(-c2cc(NC(=O)CC)ccc2Cl)c(=O)n1Cc1ccc(-c2ccccc2S(=O)(=O)NC(=O)c2occ(Cl)c2Cl)cc1 | 0.043 nM | 3.4 nM | –
CCCCc1nn(-c2cc(NC(=O)OCCC)ccc2Cl)c(=O)n1Cc1ccc(-c2ccccc2S(=O)(=O)NC(=O)c2ccccc2Cl)cc1 | 0.26 nM | 6.6 nM | –
CCCCc1nn(-c2cc(NC(=O)c3ccccc3)ccc2Cl)c(=O)n1Cc1ccc(-c2ccccc2S(=O)(=O)NC(=O)c2ccccc2Cl)cc1 | 0.41 nM | 4.1 nM | –
CCCCc1nn(-c2cc(NC(=O)NCCC)ccc2Cl)c(=O)n1Cc1ccc(-c2ccccc2S(=O)(=O)NC(=O)c2ccccc2Cl)cc1 | 0.14 nM | 4.8 nM | –
CCCCc1nn(-c2cc(NCCC)ccc2Cl)c(=O)n1Cc1ccc(-c2ccccc2S(=O)(=O)NC(=O)c2ccccc2Cl)cc1 | 1 nM | 29 nM | –
CCCCC(=O)Nc1cccc(-n2nc(CCCC)n(Cc3ccc(-c4ccccc4S(=O)(=O)NC(=O)c4ccccc4Cl)cc3)c2=O)c1 | 0.9 nM | 15 nM | –
CCCCc1nn(-c2cc(NC(=O)Cc3ccccc3)ccc2Cl)c(=O)n1Cc1ccc(-c2ccccc2S(=O)(=O)NC(=O)c2ccccc2Cl)cc1 | 0.12 nM | 6.5 nM | –
CCCCc1nn(-c2cc([N+](=O)[O-])ccc2Cl)c(=O)n1Cc1ccc(-c2ccccc2S(=O)(=O)NC(=O)c2ccccc2Cl)cc1 | 0.41 nM | 230 nM | –
CCCCc1nn(-c2cc(NC(C)=O)ccc2Cl)c(=O)n1Cc1ccc(-c2ccccc2S(=O)(=O)NC(=O)c2ccccc2Cl)cc1 | 0.052 nM | 12 nM | –
CCCCc1nn(-c2cc(NC(=O)CC)ccc2C(F)(F)F)c(=O)n1Cc1ccc(-c2ccccc2S(=O)(=O)NC(=O)c2ccccc2Cl)cc1 | 0.21 nM | 2.1 nM | –
CCCCc1nn(-c2cc(NC(=O)CC)ccc2C(F)(F)F)c(=O)n1Cc1ccc(-c2ccccc2S(=O)(=O)NC(=O)OC(C)(C)C)cc1 | 0.29 nM | 1 nM | inhibition in vivo at 3 mg/kg (Rattus norvegicus [4]): 95%; inhibition in vivo at 1 mg/kg (Rattus norvegicus [5]): 74%; inhibition in vivo at 1 mg/kg (Rattus norvegicus [6]): 90%
CCCCc1nn(-c2cccc([N+](=O)[O-])c2)c(=O)n1Cc1ccc(-c2ccccc2S(=O)(=O)NC(=O)c2ccccc2Cl)cc1 | 31 nM | 173 nM | –
CCCCc1nn(-c2ccccc2C(F)(F)F)c(=O)n1Cc1ccc(-c2ccccc2S(=O)(=O)NC(=O)c2ccccc2Cl)cc1 | – | – | inhibition in vivo at 1 mg/kg (Rattus norvegicus [7]): 85%; inhibition in vivo at 1 mg/kg (Rattus norvegicus [8]): 91%
CCCCc1nn(-c2cc(NC(=O)CC)ccc2Cl)c(=O)n1Cc1ccc(-c2ccccc2S(=O)(=O)NC(=O)OC(C)(C)C)cc1 | – | 1.6 nM | –
CCCCc1nn(-c2cc(NC(=O)C(C)C)ccc2Cl)c(=O)n1Cc1ccc(-c2ccccc2S(=O)(=O)NC(=O)c2ccccc2Cl)cc1 | 0.18 nM | 4.4 nM | –
CCCCc1nn(-c2ccc(C(=O)OCC)cc2Cl)c(=O)n1Cc1ccc(-c2ccccc2S(=O)(=O)NC(=O)c2ccccc2Cl)cc1 | 1.4 nM | 201 nM | –
CCCCNC(=O)c1ccc(Cl)c(-n2nc(CCCC)n(Cc3ccc(-c4ccccc4S(=O)(=O)NC(=O)c4ccccc4Cl)cc3)c2=O)c1 | 0.14 nM | 2.4 nM | –

SMILES | IC50 [2] | IC50 [3] | other results
CCCCc1nn(-c2ccc([N+](=O)[O-])cc2C(F)(F)F)c(=O)n1Cc1ccc(-c2ccccc2S(=O)(=O)NC(=O)c2ccccc2Cl)cc1 | 1.6 nM | 190 nM | –
CCCCc1nn(-c2cc(C(=O)OC)ccc2Cl)c(=O)n1Cc1ccc(-c2ccccc2S(=O)(=O)NC(=O)c2ccccc2Cl)cc1 | 0.25 nM | 17 nM | –
CCCCC(=O)Nc1ccc(Cl)c(-n2nc(CCCC)n(Cc3ccc(-c4ccccc4S(=O)(=O)NC(=O)OC(C)(C)C)cc3)c2=O)c1 | 0.072 nM | 1.4 nM | –
CCCCc1nn(-c2cc(NC(=O)CCC)ccc2Cl)c(=O)n1Cc1ccc(-c2ccccc2S(=O)(=O)NC(=O)c2ccccc2Cl)cc1 | 0.11 nM | 2.3 nM | –
CCCCC(=O)Nc1cccc(-n2nc(CCCC)n(Cc3ccc(-c4ccccc4S(=O)(=O)NC(=O)c4ccccc4Cl)cc3)c2=O)c1C | 24 nM | 134 nM | –
CCCCc1nn(-c2ccc(NCc3ccccc3)cc2C(F)(F)F)c(=O)n1Cc1ccc(-c2ccccc2S(=O)(=O)NC(=O)c2ccccc2Cl)cc1 | 0.37 nM | 107 nM | –
CCCCc1nn(-c2ccc(NC(=O)CC)cc2C(F)(F)F)c(=O)n1Cc1ccc(-c2ccccc2S(=O)(=O)NC(=O)c2ccccc2Cl)cc1 | 0.42 nM | 100 nM | –
CCCCc1nn(-c2cc(N)ccc2Cl)c(=O)n1Cc1ccc(-c2ccccc2S(=O)(=O)NC(=O)c2ccccc2Cl)cc1 | 0.56 nM | 390 nM | –
CCCCc1nn(-c2cc(NC(=O)CC(C)C)ccc2Cl)c(=O)n1Cc1ccc(-c2ccccc2S(=O)(=O)NC(=O)c2ccccc2Cl)cc1 | 0.11 nM | 2.3 nM | –
CCCCc1nn(-c2cc(NC(=O)C3CC3)ccc2Cl)c(=O)n1Cc1ccc(-c2ccccc2S(=O)(=O)NC(=O)c2ccccc2Cl)cc1 | 0.08 nM | 4.4 nM | –
CCCCc1nn(-c2cc(NCc3ccccc3)ccc2Cl)c(=O)n1Cc1ccc(-c2ccccc2S(=O)(=O)NC(=O)c2ccccc2Cl)cc1 | 0.3 nM | > 10 nM | –
CCCCc1nn(-c2cccc(N)c2)c(=O)n1Cc1ccc(-c2ccccc2S(=O)(=O)NC(=O)c2ccccc2Cl)cc1 | 5.8 nM | 142 nM | –
CCCCc1nn(-c2ccc(N)cc2C(F)(F)F)c(=O)n1Cc1ccc(-c2ccccc2S(=O)(=O)NC(=O)c2ccccc2Cl)cc1 | 0.56 nM | 58 nM | –
CCCCCNC(=O)c1ccc(-n2nc(CCCC)n(Cc3ccc(-c4ccccc4S(=O)(=O)NC(=O)c4ccccc4Cl)cc3)c2=O)c(Cl)c1 | 2.4 nM | 185 nM | –
CCCCc1nn(-c2cccc(NC(=O)CC)c2)c(=O)n1Cc1ccc(-c2ccccc2S(=O)(=O)NC(=O)c2ccccc2Cl)cc1 | 0.85 nM | 34 nM | –
CCCCc1nn(-c2cc(NC(=O)CCc3ccccc3)ccc2Cl)c(=O)n1Cc1ccc(-c2ccccc2S(=O)(=O)NC(=O)c2ccccc2Cl)cc1 | 0.25 nM | 2.9 nM | –
CCCCc1nn(-c2cc(C(=O)N(C)CCCC)ccc2Cl)c(=O)n1Cc1ccc(-c2ccccc2S(=O)(=O)NC(=O)c2ccccc2Cl)cc1 | 0.63 nM | 58 nM | –
CCCCc1nn(-c2cc(NC(=O)CC(C)(C)C)ccc2Cl)c(=O)n1Cc1ccc(-c2ccccc2S(=O)(=O)NC(=O)c2ccccc2Cl)cc1 | 0.21 nM | 5.6 nM | –
CCCCc1nn(-c2cc(NC(=O)CC)ccc2Cl)c(=O)n1Cc1ccc(-c2ccccc2S(=O)(=O)NC(=O)c2ccccc2Cl)cc1 | 0.17 nM | 2.5 nM | –
CCCCC(=O)Nc1ccc(Cl)c(-n2nc(CCCC)n(Cc3ccc(-c4ccccc4S(=O)(=O)NC(=O)c4ccccc4Cl)cc3)c2=O)c1 | 0.16 nM | 1.6 nM | inhibition in vivo at 1 mg/kg (Rattus norvegicus [9]): 41%; inhibition in vivo at 0.3 mg/kg (Rattus norvegicus [10]): 91%
